# How the values were obtained:
# Plasmodium falciparum = experiment: Antiplasmodial activity against chloroquine-resistant Plasmodium falciparum FcB1 infected in human RBC assessed as [3H]-hypoxanthine incorporation after 48 hrs by liquid scintillation counting analysis; assay type: functional, organism-based
# Procedure, shortened: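 FcB1 maintained in RPMI 1640 with L-glutamine, 25 mM HEPES, 10% human serum, group O RBCs, 5% CO2; synchronized by magnetic enrichment then D-sorbitol lysis. Serial dilutions in culture medium; [3H]-hypoxanthine added at 24 h, harvest at 48 h after freeze-thaw. IC50 by linear regression on linear segments of semilog inhibition curves; triplicate, three repeats.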
# [1] = Cytotoxicity against human MCF7 cells assessed as decrease in cell viability after 48 hrs by XTT assay; assay type: cell-based
# Procedure, shortened: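 MCF-7 cells grown as for parasite culture but with 10% fetal calf serum in place of human serum; trypsinized and seeded at 2 × 10^4 cells/well, incubated overnight, then compound added at final 1, 10 and 100 […] mL1. Viability read by XTT reduction after 48 h drug contact; experiments run twice in triplicate.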
# [2] = Selectivity index, ratio of CC50 for human MCF7 cells to IC50 for chloroquine-resistant Plasmodium falciparum FcB1; assay type: functional
# Plasmodium berghei = experiment: In vivo antimalarial activity against Plasmodium berghei ANKA assessed as inhibition of parasitemia at 30 mg/kg/day; assay type: functional
# [3] = Half life in human liver microsomes; assay type: ADME
half-life [3] [min],SMILES,"IC50 (Plasmodium falciparum; Plasmodium falciparum, FcB1) [nM]",CC50 at 48 h [1] [µM],Ratio CC50/IC50 [2],IC50 (Plasmodium falciparum) [nM],inhibition in vivo at 30 mg/kg/day (Plasmodium berghei) [%]
,O=C1C(c2ccccc2)=[N+]([O-])c2cc([N+](=O)[O-])c(/C=C(\Cl)c3ccccc3)cc21,840,59,70,,
,Nc1ccc(C2=[N+]([O-])c3ccccc3C2=O)cc1,168,13,77,,
,COc1ccc2c(c1)[N+]([O-])=C(c1ccc(N)cc1)C2=O,24,12.7,528,,
,COc1ccc2c(c1)C(=O)C(c1ccc(N)cc1)=[N+]2[O-].Cl,< 3,9.7,>3233,,
,COc1ccc2c(c1)C(=O)C(c1ccc(N(C)C)cc1)=[N+]2[O-].Cl,,33.7,>112333,< 0.3,
,COc1ccc2c(c1)C(=O)C(c1ccc(N(C)C)c(C)c1)=[N+]2[O-],40,35.4,885,,
,CCCCNc1ccc(C2=[N+]([O-])c3ccc(OC)cc3C2=O)cc1,21,43.2,2057,,
,COc1ccc2c(c1)C(=O)C(c1ccc(N3CCOCC3)cc1)=[N+]2[O-],6.5,> 29.5,>4538.5,,
,COc1ccc2c(c1)C(=O)C(c1cccnc1)=[N+]2[O-],161,17.3,107,,
,O=C1C(c2ccc(Cl)cc2)=[N+]([O-])c2cccnc21,> 2720,,,,
,O=C1C(c2ccc(Cl)cc2)=[N+]([O-])c2cc[n+]([O-])cc21,> 5440,,,,
,CN(C)c1ccc(C2=[N+]([O-])c3cc(N)ccc3C2=O)cc1,12300,21.3,1.8,,
,Nc1ccc2c(c1)[N+]([O-])=C(c1ccc(Cl)cc1)C2=O,183,11,60,,
,COc1ccc(C2=[N+]([O-])c3cc(N)ccc3C2=O)cc1,1560,> 37.3,>33,,
,COc1ccc2cc(C3=[N+]([O-])c4cc(N)ccc4C3=O)ccc2c1,1320,7.8,6,,
,Nc1ccc2c(c1)[N+]([O-])=C(CCCN1C(=O)c3ccccc3C1=O)C2=O,8300,6.6,0.8,,
,CCOC(=O)c1ccc2c(c1)[N+]([O-])=C(c1ccccc1)C2=O,284,26.4,91.9,,
,COc1ccc2c(c1)C(=O)C(c1ccc(N(C)C)cc1)=[N+]2[O-],,,>14623,< 3,15.3
< 1,O=C1C(c2ccc(Cl)cc2)=[N+]([O-])c2cc3c(cc21)OCO3,,,,,62.1
,C[C@H]1[C@H](OC(=O)CCC(=O)O)O[C@@H]2O[C@@]3(C)CC[C@H]4[C@H](C)CC[C@@H]1[C@@]24OO3 [SODIUM ARESUNATE],6,,,,

# Source: ChEMBL document CHEMBL3352368, “Amino derivatives of indolone-N-oxide: preparation and antiplasmodial properties” (Eur J Med Chem, 2014)
